Hits are enriched below; roughly 9.3% of the tested compounds scored in any of these assays.
PostGolgi yeast: growth inhibition of a yeast mutant, post-Golgi transport screen. post-Golgi transport phenotypic cell assay. inhibition, % at 10 µM. hit rate 0.9% among 98,000. AID 739;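 also: yeast cells grown in 1536-well plates; yeast grown about 18 h at 30C before absorbance read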
PostGolgi ctrl: yeast control strain growth, post-Golgi counter-screen; efflux-deficient yeast background strain, growth absorbance A615, 16 h; AID 738; hit rate 5% among 98,000; inhibition, % at 10 µM
tolC growth inh: blocks growth of E. coli BW25113 tolC mutant; OD615; hit rate 2.2% among 65,000; growth inhibition, % at 10 µM (by protocol);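 active = growth inhibition at or above a cutoff equal to the mean over every tested compound plus 3 SD, cut at about 60% in these data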;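 also: growth measured after 20 h incubation at 37 °C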
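Test system: tolC-deleted E. coli BW25113; medium: LB with kanamycin 50 µg/mL; compound: single-point testing at 10 µM; incubation: 20 h compound exposure of bacteria at 37 °C; signal: OD at 615 nm; evaluation: growth inhibition in percent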
D1 allo mod: D1 dopamine receptor (human) allosteric modulation; B-score at 10 µM; HEK293 D1, CRE-luciferase, dopamine EC30 potentiation; actives deviate in either direction; P21728; hit rate 5.9% among 58,000;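 active = luminescence count or its row- and column-corrected plate score outside the 99.7% band of the plate's sample wells, on either side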
hDAT+cocaine: changed human dopamine transporter uptake under cocaine IC80; Q01959; LLC-PK1 hDAT cells, [14C]-dopamine uptake with cocaine IC80; actives deviate in either direction; B-score at 10 µM; hit rate 1.3% among 110,000; AID 449768;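 active = Z score or B-score, a plate-position-corrected score, falls beyond the plate's 99.7% confidence bounds, in either direction; inactive = both scores lie inside the 99.7% bounds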;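 also: scored against the spread of the other compound wells on the same plate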
Target sequence (Q01959 whole entry, looked up): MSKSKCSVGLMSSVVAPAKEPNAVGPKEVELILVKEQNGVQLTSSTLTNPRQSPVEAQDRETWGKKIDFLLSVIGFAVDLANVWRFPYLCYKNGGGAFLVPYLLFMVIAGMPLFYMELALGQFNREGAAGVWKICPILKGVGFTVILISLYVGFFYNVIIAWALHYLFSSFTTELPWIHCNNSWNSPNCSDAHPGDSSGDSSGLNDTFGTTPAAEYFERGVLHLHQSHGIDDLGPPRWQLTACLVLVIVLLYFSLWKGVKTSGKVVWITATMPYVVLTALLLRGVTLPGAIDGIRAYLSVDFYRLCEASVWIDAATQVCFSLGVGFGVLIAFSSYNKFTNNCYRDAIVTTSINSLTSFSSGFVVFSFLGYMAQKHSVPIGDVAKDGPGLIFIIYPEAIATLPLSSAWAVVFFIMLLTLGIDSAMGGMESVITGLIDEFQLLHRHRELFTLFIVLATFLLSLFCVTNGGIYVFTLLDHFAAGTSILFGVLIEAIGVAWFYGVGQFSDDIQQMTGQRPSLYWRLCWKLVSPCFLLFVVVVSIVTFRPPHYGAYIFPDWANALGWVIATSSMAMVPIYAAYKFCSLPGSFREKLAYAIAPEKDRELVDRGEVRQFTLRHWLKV
Ecoli WT expand: growth inhibitors of E. coli BW25113 wild type; OD600 absorbance; growth inhibition, % at 100 µM; hit rate 0.15% among 98,000;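 active = growth inhibition above about 50% at one test dose, limit read from the data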;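 also: growth measured after 20 h incubation at 37 °C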
* = called active by the depositor; x = no result given. Rule as the data show it, unless noted: active = inhibition above about 30%; inactive = the rest.

SMILES	PostGolgi yeast	PostGolgi ctrl	tolC growth inh	D1 allo mod	hDAT+cocaine	Ecoli WT expand
CC(C)(C)c1ccc(S(=O)(=O)N2CC3CC(C2)c2cccc(=O)n2C3)cc1 (configuration not stated)	15.6	-8.4	x	x	2.42*	-4.0
CN1CCN(C(=O)COc2ccc(-c3nc4ccccc4s3)cc2)CC1	2.7	11.8	13.2	-4.44*	1.76	10.0
O=C(N/N=C1/CN2CCC1CC2)c1cc2ccccc2cc1O	-5.2	14.7	x	x	-8.23*	3.0
CN(C)C1(c2nnnn2CCOC(=O)Nc2ccc(Cl)cc2)CCCCC1	2.5	11.5	100.0*	-0.011	1.71	-5.0
C=CCN1CCC2(C)c3cc(O)ccc3CC1C2C (configuration not stated)	x	x	x	x	-0.327	x
CS(=O)(=O)c1ccc(C2=C(c3ccccc3)C(=O)OC2)cc1	x	x	x	x	-0.0988	x
C[C@H]1O[C@@H](O[C@H]2[C@@H](O)C[C@H](O[C@H]3[C@@H](O)C[C@H](O[C@H]4CC[C@@]5(C)[C@H](CC[C@@H]6[C@@H]5CC[C@]5(C)[C@@H](C7=CC(=O)OC7)CC[C@]65O)C4)O[C@@H]3C)O[C@@H]2C)C[C@H](O)[C@@H]1O	x	x	x	x	-7.19*	x
CC(C)Oc1cc(-n2c(=S)[nH]c3ccccc3c2=O)c(Cl)cc1Cl	21.3	27.7	x	x	-0.759	-8.0
CNCC1(c2ccccc2)CCCC1	11.3	1.4	x	x	-7.39*	-5.0
CCN(CCNc1ccc([N+](=O)[O-])c2cccnc12)S(=O)(=O)c1ccc(Cl)cc1	16.2	34.8*	x	x	0.666	-20.0
O=C(CN1C(=O)CN=C(c2ccccc2Cl)c2cc(Cl)ccc21)NCc1ccco1	2.8	31.1*	2.0	-1.16	0.444	-4.0
Cc1ccc(CN2C(=O)NC(=O)C3(Cc4c(nc5ccccn5c4=O)N4CCCCCC43)C2=O)cc1 (configuration not stated)	-1.2	13.0	74.0*	-0.525	-1.46	-8.0
O=C(C1CC(c2ccccc2O)=NO1)N1CCC2(CC1)OCCO2 (configuration not stated)	-8.0	6.7	x	x	0.178	2.0
C[C@@H]1O[C@@H](O[C@H]2C[C@@H](O)[C@]3(CO)[C@H]4[C@H](O)C[C@]5(C)[C@@H](C6=CC(=O)OC6)CC[C@]5(O)[C@@H]4CC[C@]3(O)C2)[C@H](O)[C@H](O)[C@H]1O	x	x	x	x	-6.57*	x
CCN1CCN(c2ncnc3ccc(Br)cc23)CC1	-4.0	32.2*	-8.1	1.14	0.0932	9.0
CCC(C)OC(=O)c1c(N)n(Cc2cccs2)c2nc3ccccc3nc12 (configuration not stated)	15.7	50.1*	x	x	0.0264	-16.0
CCc1cc2c(N3CCN(C)CC3)ncnc2s1	x	x	x	x	0.0604	x
CCC1=CCN(CCc2c(C)[nH]c3ccccc23)CC1	x	x	x	x	-0.575	x
COC(=O)C1=C(c2cc3ccccc3o2)C[C@@H]2CC[C@H]1N2C(=O)NCc1ccco1	x	x	x	x	-0.29	x
CCCC(C)C1C(C#N)=C(N)Oc2c1c(=O)oc1ccccc21 (configuration not stated)	6.1	36.2*	14.2	0.0302	-0.502	-7.0
CCC(=NCCO)c1c(O)n(C2CCCCC2)c(=O)[nH]c1=O	0.3	4.8	-14.4	-0.0501	-0.0267	-2.0
CCNCC1(c2ccc(OC)c(OC)c2)CCCC1	3.1	-0.4	4.9	0.554	0.388	3.0
CC[C@H]1CN2CC[C@@]3(C(=O)Nc4ccccc43)[C@@H]2C[C@@H]1/C(=C\OC)C(=O)OC	x	x	x	x	-0.997	x
Oc1cccc2nc3ccccc3nc12	x	x	x	x	-0.423	x
C=C(C)[C@@]12OC3(c4ccccc4)O[C@@H]1C1[C@@H]4O[C@]4(CO)[C@@H](O)[C@]4(O)C(=O)C(C)=C[C@H]4[C@@]1(O3)[C@H](C)[C@H]2OC(=O)/C=C/C=C/c1ccccc1 (some centres not stated)	x	x	x	x	-6.26*	x
SMILES	PostGolgi yeast	PostGolgi ctrl	tolC growth inh	D1 allo mod	hDAT+cocaine	Ecoli WT expand
CN1CCC(N(C)c2nc(-c3ccc([N+](=O)[O-])cc3)nc3ccccc23)CC1	-8.1	-3.0	x	x	x	6.0
COc1ccc(/C=C2\C(=N\O)C3CCN2CC3)cc1	x	x	x	x	0.0952	x
Cc1ccc2c(c1)CC1(CN2C)C(=O)NC(=O)N(c2ccccc2C)C1=O (configuration not stated)	-4.1	3.2	-19.0	0.551	-0.386	2.0
Cc1sc2ncn(CC(=O)NCCCC(=O)N3CCC4(CC3)OCCO4)c(=O)c2c1C	-13.0	35.5*	x	x	0.493	0.0
COC(=O)C1=C(c2cc3ccccc3o2)C[C@@H]2CC[C@H]1N2C(=O)N1CCC(O)CC1	x	x	x	x	1.61	x
CCC(=O)c1cn(Cc2ccccc2C#N)c2ccccc12	6.6	30.8*	17.2	1.56	-0.872	2.0
CC(C)(C)P(=O)(c1ccncc1)N1CCCC1 (configuration not stated)	-1.2	14.0	-12.2	-0.156	6.23*	2.0
COc1ccc(OCC(=O)N2CCN(Cc3c[nH]c4ccccc34)CC2)cc1	11.7	19.4	-4.8	-0.377	4.26*	3.0
Clc1cccc(C2NCCc3[nH]cnc32)c1 (configuration not stated)	-28.3	39.6*	x	x	-0.884	-3.0
Fc1ccc(CCNCc2ccc(Cl)c(Cl)c2)cc1	-12.4	6.3	x	x	-0.782	67.0*
Cc1ccc(-n2nc(C)c(C3C(C#N)=C(N)Oc4c3c(=O)oc3ccccc43)c2Cl)cc1 (configuration not stated)	7.5	38.9*	x	x	x	-8.0
CN1C2CCC1CC(=NO)C2	x	x	x	x	-0.18	x
CC1=CC(C)C(COC(N)=O)(COC(N)=O)C(C)C1 (configuration not stated)	-1.4	-9.0	-14.0	-1.36*	-0.0601	10.0
CN(C)C1(c2nnnn2-c2ccc(Cl)cc2)CCCCC1	-9.5	11.0	8.7	-0.628	-0.35	-12.0
CCC(=NCc1ccc2c(c1)OCO2)c1c(O)n(C2CCCCC2)c(=O)[nH]c1=O	21.5	66.9*	74.7*	0.00849	0.852	-6.0
C=C1[C@@H](OC(C)=O)[C@]23C[C@@H]1[C@@H](OC(C)=O)CC2[C@]12C4C[C@H]3[C@H]1N(CC)C[C@]4(C)CC[C@@H]2O (some centres not stated)	x	x	x	x	-0.252	x
CCCCCCN=C(C)c1c(O)n(CCCC)c(=O)[nH]c1=O	8.5	38.1*	8.2	4.05	0.419	-1.0
CN(CC1COc2ccccc2O1)c1nc(-c2cccnc2)nc2ccccc12 (configuration not stated)	5.8	69.6*	24.0	1.09	0.252	4.0
Cn1c[n+](C)cc1C(O)c1ccccc1 (configuration not stated)	2.6	26.3	-10.9	0.181	-0.434	1.0
Nc1c(C(=O)OCc2ccccc2)c2nc3ccccc3nc2n1Cc1cccs1	7.4	27.2	x	x	-0.303	-2.0
CSc1ccc(C(=O)C(C)(C)N2CCOCC2)cc1	8.8	14.6	-7.9	-0.549	0.0215	-6.0
CCCCn1c(O)c(C(CC)=NCc2ccc(F)cc2)c(=O)[nH]c1=O	23.4	31.0*	x	x	1.51	4.0
CCCC1C(C#N)=C(N)Oc2c1c(=O)oc1ccccc21 (configuration not stated)	x	x	x	x	0.736	x

Compound activity as filed in PubChem BioAssay.
